In ChEMBL document CHEMBL1140915, “Second-generation highly potent and selective inhibitors of the hepatitis C virus NS3 serine protease” (J Med Chem, 2009):
pKi: −log10 of the molar value.

Legend:
[1] = Inhibition of HCV NS3 protease in absence of human serum; set-up: species or system Hepacivirus hominis
Outline: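 Continuous enzymatic assay using NS4A-tethered single-chain HCV NS3 serine protease, without human serum. Ki* is the equilibrium constant, which includes the reversible covalent ketone–serine bond. Compounds were tested as P1 diastereomer mixtures (2:1 to 1:2) that equilibrate rapidly under assay conditions.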

Hepatitis C virus = assay: Antiviral activity against HCV assessed as inhibition of virus replication by cell based assay in absence of human serum; format: functional, Hepacivirus hominis
Outline: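 Replicon-based cellular assay run without human serum. EC90 is the concentration that inhibits replicon replication by 90%. Compounds were tested as rapidly equilibrating P1 diastereomer mixtures.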

[2] = Selectivity for HCV NS3 protease over human neutrophil elastase
Outline: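 Compounds were also assayed against human neutrophil elastase. Selectivity is expressed as the HNE/HCV ratio of the two enzyme potencies.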

[3] = AUC in rat at 10 mg/kg, po administered with 20% HPBCD; format: ADME, organism-based; set-up: dose 10 mg/kg, route oral; details: plasma
[4] = Bioavailability in monkey at 3 mg/kg, po administered with 0.4% hydroxypropyl methylcellulose; format: ADME, organism-based, Macaca mulatta; details: rhesus monkey, in vivo

SMILES	pKi [1]	EC90 (Hepatitis C virus)	Ratio [2]	AUC [3]	bioavailability [4]
C=CCNC(=O)C(=O)C(CCCC)NC(=O)[C@@H]1[C@@H]2[C@H](CN1C(=O)[C@@H](NC(=O)NC(CN1C(=O)CC(C)(CC)CC1=O)C(C)(C)C)C(C)(C)C)C2(C)C (single isomer, unassigned)	8.10	40 nM	2500		
CCCCC(NC(=O)[C@@H]1[C@@H]2[C@H](CN1C(=O)[C@@H](NC(=O)N[C@@H](CN1C(=O)CC(C)(C)CC1=O)C(C)(C)C)C(C)(C)C)C2(C)C)C(=O)C(=O)NC1CC1 (some centres undefined)	8.30	30 nM	6100		
C=CCNC(=O)C(=O)C(CCCC)NC(=O)[C@@H]1[C@@H]2[C@H](CN1C(=O)[C@@H](NC(=O)NC(CN1C(=O)N(C)C(C)(C)C1=O)C(C)(C)C)C(C)(C)C)C2(C)C (single isomer, unassigned)	8.10	60 nM	1600		
C=CCNC(=O)C(=O)C(CCCC)NC(=O)[C@@H]1[C@@H]2[C@H](CN1C(=O)C(NC(=O)NC(CN1C(=O)CC(C)(C)CC1=O)C(C)(C)C)C1(C)Cc3ccccc3C1)C2(C)C (single isomer, unassigned)	7.49	80 nM	220		
C=CCNC(=O)C(=O)C(CCCC)NC(=O)[C@@H]1[C@@H]2[C@H](CN1C(=O)[C@@H](NC(=O)NC(CN1C(=O)CN(c3ccccc3)CC1=O)C(C)(C)C)C(C)(C)C)C2(C)C (single isomer, unassigned)	7.92	100 nM	90		
C=CCNC(=O)C(=O)C(CCCC)NC(=O)[C@@H]1[C@@H]2[C@H](CN1C(=O)[C@@H](NC(=O)N[C@@H](CN1C(=O)CCCC1=O)C(C)(C)C)C(C)(C)C)C2(C)C (some centres undefined)	8.10	150 nM	69000	0.44 µM·h	
C=CCNC(=O)C(=O)C(CCCC)NC(=O)[C@@H]1[C@@H]2[C@H](CN1C(=O)[C@@H](NC(=O)NC(CN1C(=O)CC(C)(C)CC1=O)C(C)(C)C)C(C)(C)C)C2(C)C (single isomer, unassigned)	8.40	40 nM	9300	1.58 µM·h	
CCCCC(NC(=O)[C@@H]1[C@@H]2[C@H](CN1C(=O)[C@@H](NC(=O)NC(CN1C(=O)CC(C)(C)CC1=O)C(C)(C)C)C(C)(C)C)C2(C)C)C(=O)C(=O)NCCC (single isomer, unassigned)	7.68	80 nM	910		
C#CCCC(NC(=O)[C@@H]1[C@@H]2[C@H](CN1C(=O)[C@@H](NC(=O)NC(CN1C(=O)CC(C)(C)CC1=O)C(C)(C)C)C(C)(C)C)C2(C)C)C(=O)C(=O)NCC=C (single isomer, unassigned)	8.70	40 nM	230		
C=CCNC(=O)C(=O)C(CCCC)NC(=O)[C@@H]1[C@@H]2[C@H](CN1C(=O)[C@@H](NC(=O)N[C@@H](CN1C(=O)NC(C)(C)C1=O)C(C)(C)C)C(C)(C)C)C2(C)C (some centres undefined)	7.96	250 nM	2500		
C=CCNC(=O)C(=O)C(CCCC)NC(=O)[C@@H]1[C@@H]2[C@H](CN1C(=O)[C@@H](NC(=O)N[C@@H](CN1C(=O)CN(C)C1=O)C(C)(C)C)C(C)(C)C)C2(C)C (some centres undefined)	7.72	250 nM	1200		
CC(C)(C)NC(=O)N[C@H](C(=O)N1C[C@H]2[C@@H]([C@H]1C(=O)NC(CC1CCC1)C(=O)C(N)=O)C2(C)C)C(C)(C)C (some centres undefined) [BOCEPREVIR]	7.85	350 nM			4%
C=CCNC(=O)C(=O)C(CCCC)NC(=O)[C@@H]1[C@@H]2[C@H](CN1C(=O)[C@@H](NC(=O)NC(CN1C(=O)CCNC1=O)C(C)(C)C)C(C)(C)C)C2(C)C (single isomer, unassigned)	8.40	150 nM	4300		
C=CCNC(=O)C(=O)C(CC1CCC1)NC(=O)[C@@H]1[C@@H]2[C@H](CN1C(=O)[C@@H](NC(=O)N[C@@H](CN1C(=O)CC(C)(C)CC1=O)C(C)(C)C)C(C)(C)C)C2(C)C (some centres undefined)	8.15	40 nM	6400		
CCCCC(NC(=O)[C@@H]1[C@@H]2[C@H](CN1C(=O)[C@@H](NC(=O)N[C@@H](CN1C(=O)CC(C)(C)CC1=O)C(C)(C)C)C(C)(C)C)C2(C)C)C(=O)C(=O)NCc1ccccn1 (some centres undefined)	7.66	80 nM	2500		
C=CCNC(=O)C(=O)C(CCCC)NC(=O)[C@@H]1[C@@H]2[C@H](CN1C(=O)[C@@H](NC(=O)NC(CN1C(=O)CN(C)CC1=O)C(C)(C)C)C(C)(C)C)C2(C)C (single isomer, unassigned)	8.22	40 nM	9500	0.36 µM·h	
C=CCNC(=O)C(=O)C(CCCC)NC(=O)[C@@H]1[C@@H]2[C@H](CN1C(=O)[C@@H](NC(=O)NC(CN1C(=O)C3CCC(C3)C1=O)C(C)(C)C)C(C)(C)C)C2(C)C (single isomer, unassigned)	8.22	60 nM	7000		

SMILES	pKi [1]	EC90 (Hepatitis C virus)	Ratio [2]	AUC [3]	bioavailability [4]
C=CCNC(=O)C(=O)C(CCCC)NC(=O)[C@@H]1[C@@H]2[C@H](CN1C(=O)[C@@H](NC(=O)N[C@@H](CN1C(=O)CCC(C)(C)C1=O)C(C)(C)C)C(C)(C)C)C2(C)C (some centres undefined)	8.15	35 nM	3100		
C=CCNC(=O)C(=O)C(CCCC)NC(=O)[C@@H]1[C@@H]2[C@H](CN1C(=O)[C@@H](NC(=O)NC(CN1C(=O)CNC1=O)C(C)(C)C)C(C)(C)C)C2(C)C (single isomer, unassigned)	8.10	1000 nM	1200		
C=CCNC(=O)C(=O)C(CCCC)NC(=O)[C@@H]1[C@@H]2[C@H](CN1C(=O)[C@@H](NC(=O)NC(CN1C(=O)CC(C)(C)CC1=O)C(C)(C)C)C1CCCCC1)C2(C)C (single isomer, unassigned)	8.70	45 nM	2400	0.45 µM·h	
C=CCNC(=O)C(=O)C(CCC)NC(=O)[C@@H]1[C@@H]2[C@H](CN1C(=O)[C@@H](NC(=O)NC(CN1C(=O)CC(C)(C)CC1=O)C(C)(C)C)C(C)(C)C)C2(C)C (single isomer, unassigned)	8.40	40 nM	1600		
C=CCNC(=O)C(=O)C(CCCC)NC(=O)[C@@H]1[C@@H]2[C@H](CN1C(=O)[C@@H](NC(=O)N[C@@H](CN1C(=O)c3ccccc3C1=O)C(C)(C)C)C(C)(C)C)C2(C)C (some centres undefined)	7.52	750 nM	500		
CCCCC(NC(=O)[C@@H]1[C@@H]2[C@H](CN1C(=O)[C@@H](NC(=O)N[C@@H](CN1C(=O)CC(C)(C)CC1=O)C(C)(C)C)C(C)(C)C)C2(C)C)C(=O)C(=O)NCc1ccccc1 (some centres undefined)	7.85	40 nM	1100		
C=CCNC(=O)C(=O)C(CCCC)NC(=O)[C@@H]1[C@@H]2[C@H](CN1C(=O)[C@@H](NC(=O)NC(CN1C(=O)COCC1=O)C(C)(C)C)C(C)(C)C)C2(C)C (single isomer, unassigned)	8.10	500 nM	7200		
C=CCNC(=O)C(=O)C(CCCC)NC(=O)[C@@H]1[C@@H]2[C@H](CN1C(=O)C(NC(=O)NC(CN1C(=O)CC(C)(C)CC1=O)C(C)(C)C)C1Cc3ccccc3C1)C2(C)C (single isomer, unassigned)	8.40	100 nM	1800		
CCCCC(NC(=O)[C@@H]1[C@@H]2[C@H](CN1C(=O)[C@@H](NC(=O)NC(CN1C(=O)CC(C)(C)CC1=O)C(C)(C)C)C(C)(C)C)C2(C)C)C(=O)C(=O)NCC (single isomer, unassigned)	7.89	70 nM	8200		
C=CCNC(=O)C(=O)C(CCCC)NC(=O)[C@@H]1[C@@H]2[C@H](CN1C(=O)[C@@H](NC(=O)NC(CN1C(=O)CCC1=O)C(C)(C)C)C(C)(C)C)C2(C)C (single isomer, unassigned)	7.89	230 nM	2000		
C=CCNC(=O)C(=O)C(CCCC)NC(=O)[C@@H]1[C@@H]2[C@H](CN1C(=O)[C@@H](NC(=O)NC(CN1C(=O)CC3(CCCC3)CC1=O)C(C)(C)C)C(C)(C)C)C2(C)C (single isomer, unassigned)	8.22	200 nM	3800		
C=CCNC(=O)C(=O)C(CCCC)NC(=O)[C@@H]1[C@@H]2[C@H](CN1C(=O)[C@@H](NC(=O)N[C@@H](CN1C(=O)C3CC3C1=O)C(C)(C)C)C(C)(C)C)C2(C)C (some centres undefined)	8.30	70 nM	9500		
C=CCNC(=O)C(=O)C(CCC1CC1)NC(=O)[C@@H]1[C@@H]2[C@H](CN1C(=O)[C@@H](NC(=O)NC(CN1C(=O)CC(C)(C)CC1=O)C(C)(C)C)C(C)(C)C)C2(C)C (single isomer, unassigned)	8.15	30 nM	11000	0.5 µM·h	
CCCCC(NC(=O)[C@@H]1[C@@H]2[C@H](CN1C(=O)[C@@H](NC(=O)NC(CN1C(=O)CC(C)(C)CC1=O)C(C)(C)C)C(C)(C)C)C2(C)C)C(=O)C(=O)NCc1cccs1 (single isomer, unassigned)	7.92	100 nM	900		
C=CCNC(=O)C(=O)C(CCCC)NC(=O)[C@@H]1[C@@H]2[C@H](CN1C(=O)[C@@H](NC(=O)NC(CN1C(=O)CCN(C)C1=O)C(C)(C)C)C(C)(C)C)C2(C)C (single isomer, unassigned)	8.15	60 nM	1400		
C=CCNC(=O)C(=O)C(CCCC)NC(=O)[C@@H]1[C@@H]2[C@H](CN1C(=O)C(NC(=O)NC(CN1C(=O)CC(C)(C)CC1=O)C(C)(C)C)C1(C)CCCCC1)C2(C)C (single isomer, unassigned)	8.40	45 nM	1000		
